Our source for the Ki values is ChEMBL document CHEMBL1149164, “Design of potent and selective agonists for the human vasopressin V1b receptor based on modifications of [deamino-cys1]arginine vasopressin at position 4” (J Med Chem, 2004).

pKi: −log10 of the molar value. Bridge positions count the residues as written; N and C are the ends. Square brackets hold non-standard residues; d marks the D form. Peptide text beside a SMILES is read from it. Cha = N[C@@H](CC1CCCCC1)C(=O)O; Mpa = O=C(O)CCS

One test concerns the target Vasopressin V2 receptor (Homo sapiens, UniProt P30518). Kind of test: Binding affinity against human vasopressin V2 receptor was determined by using plasma membranes from CHO cells stably transfected with VP/OT receptors. It is filed as cell membranes. Summed up:
(§1)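 Competition binding on plasma membranes from stably transfected CHO cells (human receptors). Membranes (1–20 µg protein) incubated 60 min at 30 °C in 50 mM Tris-HCl pH 7.4, 3 mM MgCl2, 1 mg/mL BSA, leupeptine, 0.1 mM PMSF, with 0.5–3 nM [3H]AVP and increasing analogue; nonspecific binding with 1 µM AVP.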

A further test deals with Vasopressin V1a receptor (Homo sapiens, UniProt P37288). In words: Binding affinity against human vasopressin V1a receptor was determined by using plasma membranes from CHO cells stably transfected with VP/OT receptors. It is filed as cell membranes. Summed up:
as §1

Sequence of Vasopressin V2 receptor (P30518 whole entry): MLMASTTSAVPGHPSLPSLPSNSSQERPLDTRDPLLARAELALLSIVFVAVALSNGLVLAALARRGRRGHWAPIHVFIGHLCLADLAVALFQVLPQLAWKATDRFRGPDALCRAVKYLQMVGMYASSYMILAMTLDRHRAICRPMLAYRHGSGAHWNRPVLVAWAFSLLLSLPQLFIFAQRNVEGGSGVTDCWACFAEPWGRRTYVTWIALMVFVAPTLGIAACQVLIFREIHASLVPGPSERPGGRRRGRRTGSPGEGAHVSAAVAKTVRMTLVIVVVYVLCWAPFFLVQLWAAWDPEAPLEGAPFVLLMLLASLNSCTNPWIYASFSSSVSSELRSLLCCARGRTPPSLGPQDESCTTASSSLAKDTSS
Sequence of Vasopressin V1a receptor (P37288 whole entry): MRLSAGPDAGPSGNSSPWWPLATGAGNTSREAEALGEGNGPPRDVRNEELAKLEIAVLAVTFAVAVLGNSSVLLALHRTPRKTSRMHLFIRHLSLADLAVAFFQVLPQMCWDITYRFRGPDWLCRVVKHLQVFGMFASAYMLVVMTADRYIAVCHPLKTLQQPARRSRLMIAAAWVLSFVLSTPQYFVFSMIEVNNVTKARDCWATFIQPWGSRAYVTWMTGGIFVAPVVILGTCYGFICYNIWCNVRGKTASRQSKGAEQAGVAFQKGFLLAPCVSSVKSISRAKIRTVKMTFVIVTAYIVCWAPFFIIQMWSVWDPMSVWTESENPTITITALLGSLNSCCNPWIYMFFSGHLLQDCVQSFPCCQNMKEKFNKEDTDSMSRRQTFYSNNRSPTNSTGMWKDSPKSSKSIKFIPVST

On to `CC[C@@H]1NC(=O)[C@H](Cc2ccccc2)NC(=O)[C@H](Cc2ccc(O)cc2)NC(=O)CCSSC[C@@H](C(=O)N2CCC[C@H]2C(=O)N[C@@H](CCCN=C(N)N)C(=O)NCC(N)=O)NC(=O)[C@H](CC(N)=O)NC1=O` (stereo in doubt), for which the pKi on Vasopressin V2 receptor was 8.68; at Vasopressin V1a receptor, 7.71. Taken in the same sequence, the figures for `C[C@@H](O)[C@@H]1NC(=O)[C@H](Cc2ccccc2)NC(=O)[C@H](Cc2ccc(O)cc2)NC(=O)CCSSC[C@@H](C(=O)N2CCC[C@H]2C(=O)N[C@@H](CCCN=C(N)N)C(=O)NCC(N)=O)NC(=O)[C@H](CC(N)=O)NC1=O` (stereo in doubt) were 8.82 and 8.54.

Take `C[C@@H]1NC(=O)[C@H](Cc2ccccc2)NC(=O)[C@H](Cc2ccc(O)cc2)NC(=O)CCSSC[C@@H](C(=O)N2CCC[C@H]2C(=O)N[C@@H](CCCN=C(N)N)C(=O)NCC(N)=O)NC(=O)[C@H](CC(N)=O)NC1=O`: the values for the pKi on Vasopressin V2 receptor and at Vasopressin V1a receptor were 7.86 and 7.66, respectively. In the same order, the values of `NC(=O)CNC(=O)[C@H](CCCN=C(N)N)NC(=O)[C@@H]1CCCN1C(=O)[C@@H]1CSSCCC(=O)N[C@@H](Cc2ccc(O)cc2)C(=O)N[C@@H](Cc2ccccc2)C(=O)N[C@@H](CCC(=O)O)C(=O)N[C@@H](CC(N)=O)C(=O)N1` (stereo in doubt) are 5.96 and 6.36.

Turning to `CC[C@H](C)[C@@H]1NC(=O)[C@H](Cc2ccccc2)NC(=O)[C@H](Cc2ccc(O)cc2)NC(=O)CCSSC[C@@H](C(=O)N2CCC[C@H]2C(=O)N[C@@H](CCCN=C(N)N)C(=O)NCC(N)=O)NC(=O)[C@H](CC(N)=O)NC1=O`, the pKi at Vasopressin V2 receptor is 8.00; at Vasopressin V1a receptor it was 7.77. In the case of `NC(=O)CNC(=O)[C@H](CCCN=C(N)N)NC(=O)[C@@H]1CCCN1C(=O)[C@@H]1CSSCCC(=O)N[C@@H](Cc2ccc(O)cc2)C(=O)N[C@@H](Cc2ccccc2)C(=O)N[C@@H](CCCCN=C(N)N)C(=O)N[C@@H](CC(N)=O)C(=O)N1` (stereo in doubt), the pKi on Vasopressin V2 receptor is 5.86; on Vasopressin V1a receptor, 7.32. For the compound `CCCC[C@@H]1NC(=O)[C@H](Cc2ccccc2)NC(=O)[C@H](Cc2ccc(O)cc2)NC(=O)CCSSC[C@@H](C(=O)N2CCC[C@H]2C(=O)N[C@@H](CCCN=C(N)N)C(=O)NCC(N)=O)NC(=O)[C@H](CC(N)=O)NC1=O` (stereo in doubt), the pKi on Vasopressin V2 receptor was 6.93; at Vasopressin V1a receptor, 7.55.

`CC(C)[C@@H]1NC(=O)[C@H](Cc2ccccc2)NC(=O)[C@H](Cc2ccc(O)cc2)NC(=O)CCSSC[C@@H](C(=O)N2CCC[C@H]2C(=O)N[C@@H](CCCN=C(N)N)C(=O)NCC(N)=O)NC(=O)[C@H](CC(N)=O)NC1=O` ([Mpa]YFVNCPRG-NH2; disulfide 1-6): the results for the pKi at Vasopressin V2 receptor and on Vasopressin V1a receptor were 8.92 and 7.94, respectively.

On to `NC(=O)CNC(=O)[C@H](CCCN=C(N)N)NC(=O)[C@@H]1CCCN1C(=O)[C@@H]1CSSCCC(=O)N[C@@H](Cc2ccc(O)cc2)C(=O)N[C@@H](Cc2ccccc2)C(=O)N[C@@H](CC2CCCCC2)C(=O)N[C@@H](CC(N)=O)C(=O)N1` ([Mpa]YF[Cha]NCPRG-NH2; disulfide 1-6), for which the pKi was 6.12 on Vasopressin V2 receptor and 6.82 at Vasopressin V1a receptor. Take `NC(=O)CNC(=O)[C@H](CCCN=C(N)N)NC(=O)[C@@H]1CCCN1C(=O)[C@@H]1CSSCCC(=O)N[C@@H](Cc2ccc(O)cc2)C(=O)N[C@@H](Cc2ccccc2)C(=O)N[C@@H](Cc2ccccc2)C(=O)N[C@@H](CC(N)=O)C(=O)N1` (stereo in doubt): the pKi at Vasopressin V2 receptor was 5.97; at Vasopressin V1a receptor, 7.10. The compound `NC(=O)CNC(=O)[C@H](CCCN=C(N)N)NC(=O)[C@@H]1CCCN1C(=O)[C@@H]1CSSCCC(=O)N[C@@H](Cc2ccc(O)cc2)C(=O)N[C@@H](Cc2ccccc2)C(=O)N[C@@H](CC(N)=O)C(=O)N[C@@H](CC(N)=O)C(=O)N1` (stereo in doubt) gave a pKi on Vasopressin V2 receptor of 7.30. `NCC[C@@H]1NC(=O)[C@H](Cc2ccccc2)NC(=O)[C@H](Cc2ccc(O)cc2)NC(=O)CCSSC[C@@H](C(=O)N2CCC[C@H]2C(=O)N[C@@H](CCCN=C(N)N)C(=O)NCC(N)=O)NC(=O)[C@H](CC(N)=O)NC1=O` (stereo in doubt): the pKi at Vasopressin V2 receptor was 6.25; at Vasopressin V1a receptor it was 7.44. `NC(=O)CNC(=O)[C@H](CCCN=C(N)N)NC(=O)[C@@H]1CCCN1C(=O)[C@@H]1CSSCCC(=O)N[C@@H](Cc2ccc(O)cc2)C(=O)N[C@@H](Cc2ccccc2)C(=O)N[C@@H](CO)C(=O)N[C@@H](CC(N)=O)C(=O)N1` (stereo in doubt): the pKi was 7.61 on Vasopressin V2 receptor and 7.89 at Vasopressin V1a receptor. In the same order, the values of `NCCC[C@@H]1NC(=O)[C@H](Cc2ccccc2)NC(=O)[C@H](Cc2ccc(O)cc2)NC(=O)CCSSC[C@@H](C(=O)N2CCC[C@H]2C(=O)N[C@@H](CCCN=C(N)N)C(=O)NCC(N)=O)NC(=O)[C@H](CC(N)=O)NC1=O` (stereo in doubt) are 5.95 and 7.06. In the same order, the values of `NCCCC[C@@H]1NC(=O)[C@H](Cc2ccccc2)NC(=O)[C@H](Cc2ccc(O)cc2)NC(=O)CCSSC[C@@H](C(=O)N2CCC[C@H]2C(=O)N[C@@H](CCCN=C(N)N)C(=O)NCC(N)=O)NC(=O)[C@H](CC(N)=O)NC1=O` (stereo in doubt) are 4.95 and 6.33. Taken in the same sequence, the figures for `CCC[C@@H]1NC(=O)[C@H](Cc2ccccc2)NC(=O)[C@H](Cc2ccc(O)cc2)NC(=O)CCSSC[C@@H](C(=O)N2CCC[C@H]2C(=O)N[C@@H](CCCN=C(N)N)C(=O)NCC(N)=O)NC(=O)[C@H](CC(N)=O)NC1=O` (stereo in doubt) were 7.62 and 7.65.

On to `CC(C)C[C@@H]1NC(=O)[C@H](Cc2ccccc2)NC(=O)[C@H](Cc2ccc(O)cc2)NC(=O)CCSSC[C@@H](C(=O)N2CCC[C@H]2C(=O)N[C@@H](CCCN=C(N)N)C(=O)NCC(N)=O)NC(=O)[C@H](CC(N)=O)NC1=O`, for which the results for the pKi at Vasopressin V2 receptor and on Vasopressin V1a receptor were 6.61 and 7.36, respectively. In the same order, the values of `NC(=O)CNC(=O)[C@H](CCCN=C(N)N)NC(=O)[C@@H]1CCCN1C(=O)[C@@H]1CSSCCC(=O)N[C@@H](Cc2ccc(O)cc2)C(=O)N[C@@H](Cc2ccccc2)C(=O)N[C@@H](Cc2ccc(O)cc2)C(=O)N[C@@H](CC(N)=O)C(=O)N1` (stereo in doubt) are 6.21 and 7.43.

Consider `NC(=O)CNC(=O)[C@H](CCCN=C(N)N)NC(=O)[C@@H]1CCCN1C(=O)[C@@H]1CSSCCC(=O)N[C@@H](Cc2ccc(O)cc2)C(=O)N[C@@H](Cc2ccccc2)C(=O)NCC(=O)N[C@@H](CC(N)=O)C(=O)N1`, for which the pKi on Vasopressin V2 receptor is 6.26; at Vasopressin V1a receptor, 6.56. In the same order, the values of `NC(=O)CNC(=O)[C@H](CCCN=C(N)N)NC(=O)[C@@H]1CCCN1C(=O)[C@@H]1CSSCCC(=O)N[C@@H](Cc2ccc(O)cc2)C(=O)N[C@@H](Cc2ccccc2)C(=O)N[C@@H](Cc2cccs2)C(=O)N[C@@H](CC(N)=O)C(=O)N1` (stereo in doubt) are 5.35 and 7.20. Regarding `NC[C@@H]1NC(=O)[C@H](Cc2ccccc2)NC(=O)[C@H](Cc2ccc(O)cc2)NC(=O)CCSSC[C@@H](C(=O)N2CCC[C@H]2C(=O)N[C@@H](CCCN=C(N)N)C(=O)NCC(N)=O)NC(=O)[C@H](CC(N)=O)NC1=O` (stereo in doubt), the pKi was 7.43 at Vasopressin V2 receptor and 7.71 on Vasopressin V1a receptor. In the case of `NC(=O)CNC(=O)[C@H](CCCN=C(N)N)NC(=O)[C@@H]1CCCN1C(=O)[C@@H]1CSSCCC(=O)N[C@@H](Cc2ccc(O)cc2)C(=O)N[C@@H](Cc2ccccc2)C(=O)N[C@@H](Cc2c[nH]c3ccccc23)C(=O)N[C@@H](CC(N)=O)C(=O)N1` (stereo in doubt), the pKi on Vasopressin V2 receptor is 7.10; on Vasopressin V1a receptor it was 7.12. In the same order, the values of `N=C(N)NCCC[C@@H]1NC(=O)[C@H](Cc2ccccc2)NC(=O)[C@H](Cc2ccc(O)cc2)NC(=O)CCSSC[C@@H](C(=O)N2CCC[C@H]2C(=O)N[C@@H](CCCN=C(N)N)C(=O)NCC(N)=O)NC(=O)[C@H](CC(N)=O)NC1=O` (stereo in doubt) are 6.88 and 7.27.

Broadly, the pKi is the Ki on a negative log10 scale, so that one unit is a factor of ten.
